# Test results: ChEMBL document CHEMBL4304791, “DABMA: A Derivative of ABMA with Improved Broad-Spectrum Inhibitory Activity of Toxins and Viruses” (ACS Med Chem Lett, 2019)
# Activity calls are given as the source filed them. The rule behind the calls is not given here.
# Experiments:
# [1] = tested on: HeLa; test: Cytotoxicity against human HeLa cells assessed as reduction in cell viability at >100 uM incubated for 20 hrs by Alamar blue assay; format: cell-based
# [2] = tested on: Lyssavirus rabies; test: Antiviral activity against RABV infected in BSR cells preincubated for 4 hrs followed by viral infection and further incubated with compounds for 24 hrs by immunostaining-based assay; format: functional, organism-based
# Procedure, shortened: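 BSR cells were pretreated 4 h with compound, then infected with RABV (MOI = 14) for 1 h. Cells were washed and kept with compound for 24 h, then fixed and immunostained for the RABV ribonucleocapsid (RNP). Nuclei and RNP images from 15 fields per well (>10,000 cells) were used to calculate percent inhibition.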
# [3] = tested on: Zaire ebolavirus; test: Antiviral activity against Zaire EBOV-Mayinga expressing GFP infected in human HeLa cells preincubated for 1 hr followed by viral infection after 24 hrs by DAPI-staining based fluorescence assay; format: functional, organism-based; settings: Zaire, 1976, HeLa
# [4] = tested on: Vero; test: Selectivity index, ratio of CC50 for cytotoxicity against African green monkey Vero cells to EC50 for cytoprotective activity in TcdB-induced cytotoxicity in African green monkey Vero cells; set-up: species or system Chlorocebus sabaeus
# [5] = tested on: A549; test: Inhibition of diphtheria induced toxicity in human A549 cells assessed as protection fold at 30 uM incubated for 20 hrs followed by replacement of [14c]-Leucine containing medium and measured after 4 hrs by liquid scintillation analysis relative to ABMA; format: functional
# Procedure, shortened: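 Single-concentration screen: 30 μM compound on A549 cells with increasing DT concentrations, read as protein synthesis inhibition. Protection fold was calculated with ABMA as the positive control.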
# [6] = tested on: Vero; test: Selectivity index, ratio of CC50 for cytotoxicity against African green monkey Vero cells to EC50 for cytoprotective activity in TcsL-induced cytotoxicity in African green monkey Vero cells; set-up: species or system Chlorocebus sabaeus
# [7] = Cytotoxicity against human A549 cells assessed as reduction in cell viability incubated for 24 hrs by Alamar blue assay; format: cell-based
# Procedure, shortened: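 A549 cytotoxicity by Alamar Blue viability assay; duplicate wells, mean ± SD, one representative experiment (n = 3).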
# [8] = tested on: HUVEC; test: Cytoprotection activity in HUVEC assessed as inhibition of diphtheria induced toxicity by measuring protein synthesis at 15 to 60 uM incubated for 20 hrs followed by replacement of [14c]-Leucine containing medium and measured after 4 hrs by liquid scintillation analysis; format: functional, cell-based; settings: Homo sapiens
# [9] = tested on: A549; test: Cytotoxicity against human A549 cells assessed as reduction in cell viability at 15 uM incubated for 20 hrs in presence of bafilomycin A1; format: cell-based; settings: a549, 20 h
# [10] = tested on: DLD-1; test: Cytoprotection activity in human DLD1 cells assessed as inhibition of diphtheria induced toxicity incubated for 20 hrs followed by replacement of [14c]-Leucine containing medium and measured after 4 hrs by liquid scintillation analysis; format: functional, cell-based
compound,measurement,setting,value
COc1ccc(Br)cc1CNC12CC3CC(C)(CC(C)(C3)C1)C2,Activity,[1],Toxic
same,inhibition,[2],Active
same,EC50,[3],908 nM
same,Ratio CC50/EC50,[4],6.34
same,fold change (FC),[5],18.5
same,Ratio CC50/EC50,[6],7.38
same,CC50 at 24 h,[7],120 µM
same,Activity,[8],Active
same,Activity,[9],Non-Toxic
same,Activity,[10],Active
